Results from ChEMBL document CHEMBL4765236, “Insights into the Antimicrobial Activity and Cytotoxicity of Engineered α-Helical Peptide Amphiphiles” (J Med Chem, 2016).
Calls of active or inactive are those of the source. The calls are words filed in the database; no cut-off is given here.

Legend:
Escherichia coli [1] = experiment: Antibacterial activity against Escherichia coli O157:H7 CICC 21530 assessed as bacterial growth inhibition incubated for 18 to 24 hrs by microtiter broth dilution method; type: functional; conditions: time 18-24 hrs
How it was run: (§1)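 Log-phase bacteria grown at 37 °C in MHB, diluted to 10^5 CFU/mL, mixed 1:1 with serial peptide dilutions (peptide diluted in 0.01% acetic acid, 0.2% BSA); 37 °C for 18-24 h. MIC read by OD492 as lowest concentration giving no growth; mean of 3-5 independent experiments.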

Escherichia coli [2] = experiment: Induction of morphological changes in Escherichia coli O157:H7 CICC 21530 assessed as membrane stunting at 1 times MIC after 60 mins by SEM analysis; type: functional, organism-based
Bacillus pumilus = experiment: Antibacterial activity against Bacillus pumilus CMCC 63202 assessed as bacterial growth inhibition incubated for 18 to 24 hrs by microtiter broth dilution method; type: functional; conditions: time 18-24 hrs
How it was run: (§2)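 Log-phase cells (grown overnight at 37 °C, subcultured in MHB) diluted to 10^5 CFU/mL in MHB and mixed 1:1 with serial peptide dilutions prepared in 0.01% acetic acid/0.2% BSA. Incubated 37 °C for 18-24 h. MIC is the lowest concentration giving no growth by OD492. Reported as the average of 3-5 independent experiments.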

Staphylococcus aureus [3] = experiment: Antibacterial activity against Staphylococcus aureus GIM 1.160 assessed as bacterial growth inhibition incubated for 18 to 24 hrs by microtiter broth dilution method; type: functional; conditions: time 18-24 hrs; how it was run: as §2
Salmonella typhimurium = experiment: Antibacterial activity against Salmonella typhimurium CMCC 51005 assessed as bacterial growth inhibition incubated for 18 to 24 hrs by microtiter broth dilution method; type: functional, Salmonella enterica subsp. enterica serovar Typhimurium; conditions: Salmonella enterica, time 18-24 hrs; how it was run: as §2
RAW264.7 = experiment: Cytotoxicity against mouse RAW264.7 cells assessed as increase in cell viability at 64 uM incubated for 24 hrs by MTT assay relative to control; type: cell-based; conditions: raw264.7, 24 h
How it was run: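 RAW264.7 macrophages were grown in DMEM with 10% FBS, 2 mM glutamine and penicillin/streptomycin at 37 °C in 5% CO2. Cells seeded at 1.0-2.0 × 10^4 per well and treated with peptide (final 0.25-64 µM) for 24 h at 37 °C. MTT at 0.5 mg/mL added for 4 h, formazan dissolved in DMSO, read at 570 nm.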

Escherichia coli [4] = experiment: Antibacterial activity against Escherichia coli O157:H7 CICC 21530 assessed as bacterial growth inhibition incubated for 18 to 24 hrs in presence of 1 mM MgCl2 by microtiter broth dilution method (reference value: 0.85 to > 71.5 uM); type: functional; conditions: time 18-24 hrs
Salmonella paratyphi [5] = experiment: Antibacterial activity against Salmonella paratyphi C CICC 21512 assessed as bacterial growth inhibition incubated for 18 to 24 hrs by microtiter broth dilution method; type: functional; conditions: Salmonella enterica, time 18-24 hrs; how it was run: as §1
[6] = Therapeutic index, ratio of MHC10 for human RBC to geometric mean of peptide MIC for Staphylococcus aureus ATCC 29213; type: toxicity; conditions: human red blood cells (RBC), pooled result: one value given for 9 cell lines, strains, targets or settings, read-out: TI
How it was run: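 Therapeutic index = MHC (peptide concentration giving 10% hemolysis of human RBCs, 1 h, 37 °C, A540) divided by geometric mean of MICs from broth microdilution (10^5 CFU/mL in MHB, 37 °C, 18-24 h, OD492).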

Cell membrane [7] = experiment: Induction of cell membrane depolarization in Escherichia coli O157:H7 CICC 21530 assessed as increase in fluorescence intensity at 0.5 to 2 times MIC preincubated for 90 mins followed by KCl addition and measured after 15 to 30 mins by DiSC3-5 staining based fluorescence spectroscopic technique; type: subcellular; conditions: time 105-120 min
Shigella flexneri = experiment: Antibacterial activity against Shigella flexneri CMCC 51571 assessed as bacterial growth inhibition incubated for 18 to 24 hrs by microtiter broth dilution method; type: functional; conditions: time 18-24 hrs; how it was run: as §2
Staphylococcus aureus [8] = experiment: Antibacterial activity against Staphylococcus aureus ATCC 29213 assessed as bacterial growth inhibition incubated for 18 to 24 hrs in presence of 6 mM NH4Cl by microtiter broth dilution method (reference value: 0.43 to > 71.5 uM); type: functional; conditions: time 18-24 hrs
Candida albicans = experiment: Antifungal activity against Candida albicans ATCC 10231 assessed as fungal growth inhibition incubated for 18 to 24 hrs by microtiter broth dilution method; type: functional; conditions: time 18-24 hrs; how it was run: as §2
Salmonella enterica = experiment: Antibacterial activity against Salmonella choleraesuis ATCC 13312 assessed as bacterial growth inhibition incubated for 18 to 24 hrs by broth dilution method; type: functional; conditions: time 18-24 hrs; how it was run: as §1
Bacillus cereus = experiment: Antibacterial activity against Bacillus cereus CMCC 63301 assessed as bacterial growth inhibition incubated for 18 to 24 hrs by microtiter broth dilution method; type: functional; conditions: time 18-24 hrs; how it was run: as §2
Staphylococcus aureus [9] = experiment: Antibacterial activity against Staphylococcus aureus ATCC 29213 assessed as bacterial growth inhibition incubated for 18 to 24 hrs in presence of 4.5 mM KCl by microtiter broth dilution method (reference value: 0.43 to > 71.5 uM); type: functional; conditions: time 18-24 hrs
Staphylococcus aureus [10] = experiment: Induction of morphological changes in Staphylococcus aureus ATCC 29213 assessed as membrane creeping at 1 times MIC after 60 mins by SEM analysis; type: functional, organism-based
How it was run: (§3)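 S. aureus grown to exponential phase in MHB at 37 °C with shaking at 220 rpm. Cells washed twice in PBS, resuspended to OD600 0.2, then exposed to peptide at 1× MIC for 60 min at 37 °C; untreated cells served as control. Cells were pelleted, PBS-washed, fixed overnight in 2.5% glutaraldehyde at 4 °C, dehydrated through graded ethanol then tert-butanol, and imaged by SEM.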

Salmonella paratyphi [11] = experiment: Antibacterial activity against Salmonella paratyphi A CICC 20501 assessed as bacterial growth inhibition incubated for 18 to 24 hrs by microtiter broth dilution method; type: functional, Salmonella enterica subsp. enterica serovar Paratyphi A; conditions: Salmonella enterica, time 18-24 hrs; how it was run: as §1
Escherichia coli [12] = experiment: Antibacterial activity against Escherichia coli ATCC 25922 assessed as bacterial growth inhibition incubated for 18 to 24 hrs by microtiter broth dilution method; type: functional; conditions: time 18-24 hrs; how it was run: as §2
Salmonella enteritidis = experiment: Antibacterial activity against Salmonella enteritidis CICC 21527 assessed as bacterial growth inhibition incubated for 18 to 24 hrs by microtiter broth dilution method; type: functional, Salmonella enterica subsp. enterica serovar Enteritidis; conditions: Salmonella enterica, time 18-24 hrs; how it was run: as §2
Staphylococcus aureus [13] = experiment: Bactericidal activity against Staphylococcus aureus ATCC 29213 assessed as bacterial killing at 1 times MIC by time kill assay; type: functional, organism-based; conditions: time 1085.0 min, TDE = time-dependent effect
How it was run: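 Log-phase S. aureus 29213 exposed to peptide at 1 × MIC in 10 mM PBS pH 7.4 at 37 °C for 0-90 min. Aliquots taken at fixed intervals, diluted and plated on nutrient agar, and colonies counted after 18 h at 37 °C. Average of three independent assays.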

Staphylococcus aureus [14] = experiment: Antibacterial activity against Staphylococcus aureus ATCC 29213 assessed as bacterial growth inhibition incubated for 18 to 24 hrs by microtiter broth dilution method; type: functional; conditions: time 18-24 hrs; how it was run: as §2
Staphylococcus aureus [15] = experiment: Induction of morphological changes in Staphylococcus aureus ATCC 29213 assessed as membrane stunting at 1 times MIC after 60 mins by SEM analysis; type: functional, organism-based; how it was run: as §3
Escherichia coli [16] = experiment: Antibacterial activity against Escherichia coli O157:H7 CICC 21530 assessed as bacterial growth inhibition incubated for 18 to 24 hrs in presence of 150 mM NaCl by microtiter broth dilution method (reference value: 0.85 to > 71.5 uM); type: functional; conditions: time 18-24 hrs
Cell membrane [17] = experiment: Induction of outer membrane permeabilization in Escherichia coli O157:H7 CICC 21530 assessed as increase in fluorescence intensity by NPN-dye based fluorescence assay; type: subcellular; conditions: dose 0.625-7.5 µM

Substance	MIC (Escherichia coli [1])	Activity (Escherichia coli [2])	MIC (Bacillus pumilus)	MIC (Staphylococcus aureus [3])	MIC (Salmonella typhimurium)	Activity (RAW264.7)	MIC (Escherichia coli [4])	MIC (Salmonella paratyphi [5])	selectivity ratio [6]	Activity (Cell membrane [7])	MIC (Shigella flexneri)	MIC (Staphylococcus aureus [8])	MIC (Candida albicans)	MIC (Salmonella enterica)	MIC (Bacillus cereus)	MIC (Staphylococcus aureus [9])	Activity (Staphylococcus aureus [10])	MIC (Salmonella paratyphi [11])	MIC (Escherichia coli [12])	MIC (Salmonella enteritidis)	other results
H-WGEAFSAGVHRLANGGNG-NH2	> 71.2 µM	Active	> 71.2 µM	> 71.2 µM	> 71.2 µM	73.62%	> 71.2 µM	> 71.2 µM	1	Active	> 71.2 µM	> 71.2 µM	> 71.2 µM	> 71.2 µM	> 71.2 µM	> 71.2 µM	Active	> 71.2 µM	> 71.2 µM	> 71.2 µM	Activity (Staphylococcus aureus [13]): Tde; MIC (Staphylococcus aureus [14]): > 71.2 µM; Activity (Staphylococcus aureus [15]): Active; MIC (Escherichia coli [16]): > 71.2 µM
H-WLRAFRRLVRRLARGLRR-NH2	0.85 µM	Active	0.85 µM	0.43 µM	6.81 µM	40.73%	0.85 µM	0.43 µM	59.1	Active	0.43 µM	0.43 µM	3.4 µM	1.7 µM	0.85 µM	0.21 µM	Active	0.43 µM	1.7 µM	6.81 µM	Activity (Cell membrane [17]): Dose-dependent effect; Activity (Staphylococcus aureus [13]): Tde; MIC (Staphylococcus aureus [14]): 0.43 µM; Activity (Staphylococcus aureus [15]): Active; MIC (Escherichia coli [16]): 3.4 µM
